The values below come from ChEMBL document CHEMBL4680357, “The Basicity Makes the Difference: Improved Canavanine-Derived Inhibitors of the Proprotein Convertase Furin” (ACS Med Chem Lett, 2021).

One series concerns Human orthopneumovirus. In words: Antiviral activity against RSV A2 infected in A549 cells assessed as reduction in plaque formation incubated for 72 hrs upto 10 uM followed by viral infection at MOI of 1 for 1 hr by multicycle replication assay. In kind it is functional, organism-based. Conditions: human respiratory syncytial virus, dose microM <=10, time 72.0 hrs. A digest of the protocol: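 A549 human lung cells were inoculated with RSV A2 at MOI 1 for 1 h, washed, then kept with inhibitor at 0.5–10 μM (0.1–2.5 μM for one compound) or without inhibitor. Supernatants were collected at 16, 24, 48 and 72 h post infection. Titres (PFU/mL) were read by plaque assay, mean ± standard deviation, n = 3.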

The target in the next series is Furin (Homo sapiens, UniProt P09958). In words: Inhibition of recombinant soluble human furin using Phac-Arg-Val-Arg-Arg-AMC fluorogenic substrate. A digest of the protocol:
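Enzyme kinetic assay under standard conditions at pH 7.0, using recombinant soluble human furin and the fluorogenic AMC substrate. Inhibition constants were determined from the kinetics.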

The next series concerns dengue virus type 2. The experiment in a line: Antiviral activity against DENV-2 infected in african green monkey Vero 76 cells assessed as virus titer reduction incubated for 48 hrs by plaque assay. The series is classed as functional, organism-based.
The next series concerns West Nile virus. The experiment in a line: Antiviral activity against West Nile virus infected in […] cells assessed as virus titer reduction incubated for 48 hrs by plaque assay. The series is classed as functional, organism-based. Conditions: Vero 76, 48 h. The procedure, abridged: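 Huh-7 cells infected with dengue virus type 2 (strain 16681) or West Nile virus, then cultured with inhibitor. Supernatants were collected 48 h post-infection and titrated by plaque assay on VeroE6 cells (n = 2, mean ± standard deviation). EC50 was calculated from the titer data.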

The nature of series [1]: Cytotoxicity against african green monkey Vero 76 cells by Cell Titer Glo assay. In kind it is cell-based. Conditions: chlorocebus sabaeus. (In general: Cellular ATP, detected with luciferase, serves as a proxy for viable cell number.)
The target in the next series is Prothrombin (Bos taurus, UniProt P00735). In words: Inhibition of bovine thrombin using Tos-Gly-Pro-Arg-AMC as substrate by fluorescence assay.
The target of a further series is Coagulation factor X (Homo sapiens, UniProt P00742). The experiment in a line: Inhibition of human factor Xa using Mes-Darg-Pro-Arg-AMC as flurogenic substrate by fluorescence assay.
Sequence of Coagulation factor X (P00742 41-179 limits assumed): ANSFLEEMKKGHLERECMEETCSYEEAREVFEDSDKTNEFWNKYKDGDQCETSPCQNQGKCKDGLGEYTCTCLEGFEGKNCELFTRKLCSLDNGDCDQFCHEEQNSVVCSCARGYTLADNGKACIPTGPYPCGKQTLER
Sequence of Coagulation factor X (P00742 235-488 limits assumed): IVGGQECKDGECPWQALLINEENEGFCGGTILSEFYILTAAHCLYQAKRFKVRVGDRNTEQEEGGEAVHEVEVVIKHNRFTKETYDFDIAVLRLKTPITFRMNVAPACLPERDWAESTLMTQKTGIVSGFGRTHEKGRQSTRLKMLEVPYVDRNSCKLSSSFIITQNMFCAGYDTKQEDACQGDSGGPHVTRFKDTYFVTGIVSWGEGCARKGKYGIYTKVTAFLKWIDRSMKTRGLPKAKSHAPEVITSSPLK
Another series has as its target Plasminogen (Homo sapiens, UniProt P00747). In words: Inhibition pf human plasmin using Mes-Darg-Phe-Arg-AMC as substrate by fluorescence assay.
Series [2] is described as follows: Half life in Sprague-Dawley rat at 1 mg/kg, iv. As to conditions: in vivo. The series is classed as ADME, organism-based. The procedure, abridged: (§1)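 Rat pharmacokinetics: single intravenous dose of 1 mg/kg or intraperitoneal dose of 2.5 mg/kg. Plasma inhibitor levels were followed over time, and half-life and total body clearance were derived for each route. Cmax and time to Cmax were also derived after intraperitoneal dosing.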

Series [3] can be described thus: Total body clearance in Sprague-Dawley rat at 1 mg/kg, iv. In kind it is ADME, organism-based. Conditions: in vivo. A digest of the protocol: as §1
Series [4] in a line: Half life in Sprague-Dawley rat at 2.5 mg/kg, ip. In kind it is ADME, organism-based. As to conditions: in vivo. The procedure, abridged:
as §1

Series [5] can be described thus: Total body clearance in Sprague-Dawley rat at 2.5 mg/kg, ip. As to conditions: in vivo. In kind it is ADME, organism-based. The procedure, abridged: as §1
Series [6] is described as follows: Cmax in Sprague-Dawley rat at 2.5 mg/kg, ip. In kind it is ADME, organism-based. Also on record: route intraperitoneal, dose 2.5 mg/kg. As to conditions: in vivo. The procedure, abridged: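 Rats received a single intraperitoneal dose of 2.5 mg/kg. Plasma drug levels were followed over time, and half-life, total body clearance, and peak plasma concentration with its time were derived from the concentration–time profile.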

The nature of series [7]: Toxicity in rat assessed as mortality at 1 mg/kg, iv. In kind it is organism-based. As to conditions: in vivo.
The nature of series [8]: Plasma concentration in Sprague-Dawley rat at 2.5 mg/kg, ip measured after 3 hrs. In kind it is ADME, organism-based.

The term Ki denotes the equilibrium dissociation constant of an inhibitor or competing ligand from its target. Usually EC50 stands for the concentration needed to bring the measured effect to its halfway point. A word on the CC50: it is the concentration that lowers cell viability or growth by half. Usually half-life stands for the time needed for the level to fall by half in the phase considered. As a reminder, the clearance is the rate of elimination divided by the concentration. Usually CL/F stands for clearance divided by bioavailability, as obtained after extravascular dosing. In general, Cmax refers to the highest concentration seen after dosing.

Calls of active or inactive are those of the source.

Sequence of Furin (P09958 whole entry): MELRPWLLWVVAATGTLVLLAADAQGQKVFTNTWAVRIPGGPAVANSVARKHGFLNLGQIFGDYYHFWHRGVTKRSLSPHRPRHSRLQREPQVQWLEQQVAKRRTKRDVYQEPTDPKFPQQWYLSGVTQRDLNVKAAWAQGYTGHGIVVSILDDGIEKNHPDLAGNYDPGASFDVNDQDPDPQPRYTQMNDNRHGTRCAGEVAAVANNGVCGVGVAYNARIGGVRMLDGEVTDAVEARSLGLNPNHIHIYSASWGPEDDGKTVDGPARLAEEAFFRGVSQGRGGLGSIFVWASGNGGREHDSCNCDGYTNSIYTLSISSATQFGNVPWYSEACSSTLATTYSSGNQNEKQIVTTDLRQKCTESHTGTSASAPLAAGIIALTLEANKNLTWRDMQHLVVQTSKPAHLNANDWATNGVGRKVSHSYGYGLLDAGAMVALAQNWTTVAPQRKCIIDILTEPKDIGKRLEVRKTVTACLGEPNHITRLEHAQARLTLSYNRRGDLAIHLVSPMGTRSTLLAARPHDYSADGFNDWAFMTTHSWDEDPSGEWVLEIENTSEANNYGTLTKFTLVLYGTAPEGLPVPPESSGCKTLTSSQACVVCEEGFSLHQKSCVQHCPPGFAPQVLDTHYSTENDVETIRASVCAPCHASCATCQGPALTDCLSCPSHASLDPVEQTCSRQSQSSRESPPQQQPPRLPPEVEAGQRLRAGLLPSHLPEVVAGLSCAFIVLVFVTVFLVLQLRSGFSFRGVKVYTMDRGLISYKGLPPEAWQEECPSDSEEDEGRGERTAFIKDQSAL
Sequence of Plasminogen (P00747 97-580 limits assumed): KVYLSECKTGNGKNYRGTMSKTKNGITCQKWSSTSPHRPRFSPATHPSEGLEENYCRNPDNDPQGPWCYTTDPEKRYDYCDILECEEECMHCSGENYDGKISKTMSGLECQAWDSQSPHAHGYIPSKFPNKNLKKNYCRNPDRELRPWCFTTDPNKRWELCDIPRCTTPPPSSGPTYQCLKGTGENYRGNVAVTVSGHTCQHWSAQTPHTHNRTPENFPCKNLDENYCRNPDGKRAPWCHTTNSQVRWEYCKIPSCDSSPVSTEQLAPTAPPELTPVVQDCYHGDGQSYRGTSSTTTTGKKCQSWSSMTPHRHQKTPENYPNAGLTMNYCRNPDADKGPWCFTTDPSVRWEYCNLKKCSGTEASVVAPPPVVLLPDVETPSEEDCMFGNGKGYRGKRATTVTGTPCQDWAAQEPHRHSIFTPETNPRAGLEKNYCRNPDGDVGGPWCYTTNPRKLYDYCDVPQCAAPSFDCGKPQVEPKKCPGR
Sequence of Plasminogen (P00747 581-810 limits assumed): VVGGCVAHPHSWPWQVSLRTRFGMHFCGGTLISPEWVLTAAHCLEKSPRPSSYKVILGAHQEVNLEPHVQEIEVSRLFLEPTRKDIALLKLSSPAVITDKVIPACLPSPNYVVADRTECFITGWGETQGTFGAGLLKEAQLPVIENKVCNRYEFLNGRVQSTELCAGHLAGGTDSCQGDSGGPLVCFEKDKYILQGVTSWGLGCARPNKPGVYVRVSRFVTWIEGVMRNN

As to `CC(C)(C)[C@H](NC(=O)[C@H](CCONC(=N)N)NC(=O)Cc1ccc(CN)cc1)C(=O)N[C@@H](CCCCN)C(=O)NCc1ccc(C(=N)N)cc1`, the outcome with Human orthopneumovirus was inactive.

Regarding `CC(C)(C)[C@H](NC(=O)[C@H](CCONC(=N)N)NC(=O)Cc1ccc(CN)cc1)C(=O)N[C@@H](CCONC(=N)N)C(=O)NCc1ccc(C(=N)N)cc1`, the Ki at Furin was 0.0342 nM.

As for `CC(C)(C)[C@H](NC(=O)[C@H](CCCNC(=N)N)NC(=O)Cc1ccc(CNC(=N)N)cc1)C(=O)N[C@@H](CCCNC(=N)N)C(=O)NCc1ccc(C(=N)N)cc1`, the outcome with Human orthopneumovirus was Active. Also, the EC50 with dengue virus type 2 is 760 nM; with West Nile virus, 910 nM. In addition, the cytotoxic concentration (CC50) in [1] was above 50000 nM. Further, the Ki on Prothrombin, on Coagulation factor X and on Plasminogen was above 3000 nM each time.

Take `CC(C)(C)[C@H](NC(=O)[C@H](CCONC(=N)N)NC(=O)Cc1ccc(CNC(=N)N)cc1)C(=O)N[C@@H](CCONC(=N)N)C(=O)NCc1ccc(C(=N)N)cc1`: the outcome with Human orthopneumovirus was Active. For the same compound, the EC50 with dengue virus type 2 stood at 1500 nM; in the series with West Nile virus it was 1460 nM. The compound further came in with a CC50 in series [1] above 50000 nM. The half-life is 0.9 h in [2] and 1.6 h in series [4]. Also, the clearance in series [3] is 7.37 mL/min/kg. In [5], this compound had a CL/F of 4.55 mL/min/kg. Moreover, the highest level in series [6] (Cmax) was 3160 ng/mL. Further, the Activity entry in [7] is given as “Non-Toxic”. The compound also had a concentration at 3 h in series [8] above 1000 ng/mL.

Take `CC(C)(C)[C@H](NC(=O)[C@H](CCCNC(=N)N)NC(=O)Cc1ccc(CN)cc1)C(=O)N[C@@H](CCONC(=N)N)C(=O)NCc1ccc(C(=N)N)cc1`: the inhibitory constant (Ki) on Furin worked out at 0.0768 nM.

In the case of `CC(C)(C)[C@H](NC(=O)[C@H](CCCNC(=N)N)NC(=O)Cc1ccc(CNC(=N)N)cc1)C(=O)N[C@@H](CCONC(=N)N)C(=O)NCc1ccc(C(=N)N)cc1`, on Furin, the Ki was found to be 0.0131 nM.

On to `CC(C)(C)[C@H](NC(=O)[C@H](CCONC(=N)N)NC(=O)Cc1ccc(CNC(=N)N)cc1)C(=O)N[C@@H](CCCCN)C(=O)NCc1ccc(C(=N)N)cc1`, for which the Ki on Furin is 0.0363 nM. The outcome in the series on Human orthopneumovirus was Active.
